Results reported in ChEMBL document CHEMBL1144211, “Overcoming hERG issues for brain-penetrating cathepsin S inhibitors: 2-cyanopyrimidines. Part 2” (Bioorg Med Chem Lett, 2008).

What was measured:
Assay type in all cases: ADME, organism-based
[1] = Plasma concentration in Sprague-Dawley rat at 10 mg/kg, po after 3 hrs; design: dose 10 mg/kg, route oral
Outline: (§1)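 Sprague–Dawley rats received a single oral dose of 10 mg/kg. Plasma and brain concentrations (nM) were measured at 1 h and 3 h after dosing. Values are means of n = 3.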

[2] = Plasma concentration in Sprague-Dawley rat at 10 mg/kg, po after 1 hr; design: dose 10 mg/kg, route oral; outline: as §1
[3] = Drug level in Sprague-Dawley rat brain at 10 mg/kg, po after 3 hrs; design: dose 10 mg/kg, route oral; conditions: read-out: Drug uptake; outline: as §1
[4] = Drug level in Sprague-Dawley rat brain at 10 mg/kg, po after 1 hr; design: dose 10 mg/kg, route oral; conditions: read-out: Drug uptake; outline: as §1
[5] = Half life in Sprague-Dawley rat at 1 mg/kg, iv; design: dose 1 mg/kg, route intravenous; conditions: in vivo
Outline: (§2)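 PK parameters in male Sprague–Dawley rats after intravenous dosing at 1 mg/kg and after oral dosing. Parameters derived were Vdss, apparent half-life, oral Cmax and estimated bioavailability.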

[6] = Cmax in Sprague-Dawley rat at 10 mg/kg, po; design: dose 10 mg/kg, route oral; conditions: in vivo; outline: as §2
[7] = Oral bioavailability in Sprague-Dawley rat at 10 mg/kg; conditions: in vivo; outline: as §2
[8] = Plasma clearance in Sprague-Dawley rat at 1 mg/kg, iv or 10 mg/kg, po
[9] = Volume of distribution at steady state in Sprague-Dawley rat at 1 mg/kg, iv; design: dose 1 mg/kg, route intravenous; conditions: in vivo, read-out: Vdss; outline: as §2
[10] = AUC in Sprague-Dawley rat at 10 mg/kg, po; design: dose 10 mg/kg, route oral; conditions: plasma

Row | Structure (SMILES) | concentration at 3 h [1] | concentration at 1 h [2] | concentration at 3 h [3] | concentration at 1 h [4] | half-life [5] | Cmax [6] | bioavailability [7] | clearance [8] | Vd [9] | AUC [10]
1 | CNC(=O)c1c(NCC2CCC3(CCC3)CC2)nc(C#N)nc1OCC1CCNCC1 | 61 nM | 28 nM | < 13 nM | < 13 nM |  |  |  |  |  | 
2 | CNC(=O)c1c(NCC2CCC3(CCC3)CC2)nc(C#N)nc1OCCO | 170 nM | 283 nM | 849 nM | 692 nM | 1.5 h | 907 nM | 14% | 25 mL/min/kg | 1.2 L/kg | 2.5 µM·h

Continued, values first:

Row | concentration at 3 h [1] | concentration at 1 h [2] | concentration at 3 h [3] | concentration at 1 h [4] | half-life [5] | Cmax [6] | bioavailability [7] | clearance [8] | Vd [9] | AUC [10] | Structure (SMILES)
3 | 381 nM | 191 nM | 455 nM | 67 nM | 11.8 h | 298 nM | 24% | 10 mL/min/kg | 9.3 L/kg | 8.08 µM·h | CNC(=O)c1c(NCC2CCC3(CCC3)CC2)nc(C#N)nc1OCC1CCN(C(C)C)CC1
4 | 287 nM |  | 164 nM |  |  |  |  |  |  |  | CNC(=O)c1c(NCC2CCC3(CCC3)CC2)nc(C#N)nc1OC1CC(C)(C)NC(C)(C)C1
5 | 80 nM | 169 nM | < 13 nM | 27 nM |  |  |  |  |  |  | CNC(=O)c1c(NCC2CCC3(CCC3)CC2)nc(C#N)nc1OCC1CCN(C(C)=O)CC1
6 | 308 nM | 346 nM | 718 nM | 124 nM | 6.7 h | 461 nM | 40% | 18.3 mL/min/kg | 9.8 L/kg | 8.24 µM·h | CNC(=O)c1c(NCC2CCC3(CCC3)CC2)nc(C#N)nc1OCC1CCN(C)CC1
